From ChEMBL document CHEMBL3351276, “Structural basis for rational design of inhibitors targeting Trypanosoma cruzi sterol 14α-demethylase: two regions of the enzyme molecule potentiate its inhibition” (J Med Chem, 2014)

Tests used:
[1] = biological target: Sterol 14-alpha demethylase (Trypanosoma cruzi (strain CL Brener)) (UniProt Q7Z1V1); assay: Binding affinity to Trypanosoma cruzi CYP51 by spectral ligand binding assay
Summary of the method: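 Full-length Tulahuen T. cruzi CYP51 at ~1 μM in 20 mM K-phosphate pH 7.4, 200 mM NaCl, 0.1 mM EDTA, 25 °C, 5 cm path. Ligand is titrated 0.2–2.0 μM in 0.2 μM steps, with DMSO matched in the reference cuvette. The Soret red-shift difference spectra (peak-to-trough ΔA) are fit to a quadratic tight-binding equation, giving Ks and ΔAmax/Ks.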

[2] = biological target: Sterol 14-alpha demethylase (Trypanosoma cruzi (strain CL Brener)) (UniProt Q7Z1V1); assay: Inhibition of Trypanosoma cruzi CYP51 assessed as substrate conversion level using [3H]eburicol substrate at inhibitor/enzyme molar ratio of 2 after 1 hr by HPLC method; set-up: scale not given: the % may be the effect or the level left
Summary of the method: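 Reconstituted full-length CYP51 (1 μM) with 2 μM CPR, 100 μM dilauroylphosphatidylcholine, and an isocitrate dehydrogenase/isocitrate system in 20 mM MOPS pH 7.4, 50 mM KCl, 5 mM MgCl₂, 10% glycerol. [³H]eburicol is final 50 μM; enzyme/substrate/inhibitor ratio is 1:50:2. After 5 min preincubation at 37 °C, 100 μM NADPH starts the 1 h reaction. Sterols are ethyl acetate-extracted and resolved by reverse-phase HPLC with radiodetection.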

Trypanosoma cruzi [3] = assay: Antitrypanosomal activity against Trypanosoma cruzi Tulahuen trypomastigotes expressing green florescent protein infected in cardiomyocytes assessed as inhibition of parasite growth after 72 hrs by fluorescence microscopy; type: functional, organism-based
Summary of the method: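 GFP-expressing T. cruzi Tulahuen 20A-clone trypomastigotes infect cardiomyocyte monolayers at 10 parasites per cell in DMEM + 10% FBS; unbound parasites are washed off. At 24 h, inhibitors (1–25 nM, in DMSO/phenol-red-free DMEM) are added and cultured 48 h, in triplicate. At 72 h, infection is read as fluorescence (RFU), or cells are fixed in paraformaldehyde and stained with DAPI/phalloidin for microscopy. Posaconazole is the control.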

Trypanosoma cruzi [4] = assay: Antitrypanosomal activity against Trypanosoma cruzi Tulahuen trypomastigotes expressing green florescent protein infected in cardiomyocytes assessed as inhibition of parasite growth at 10 nM after 72 hrs by fluorescence microscopy; type: functional

Sterol 14-alpha demethylase (Trypanosoma cruzi (strain CL Brener)), sequence (Q7Z1V1 whole entry, looked up): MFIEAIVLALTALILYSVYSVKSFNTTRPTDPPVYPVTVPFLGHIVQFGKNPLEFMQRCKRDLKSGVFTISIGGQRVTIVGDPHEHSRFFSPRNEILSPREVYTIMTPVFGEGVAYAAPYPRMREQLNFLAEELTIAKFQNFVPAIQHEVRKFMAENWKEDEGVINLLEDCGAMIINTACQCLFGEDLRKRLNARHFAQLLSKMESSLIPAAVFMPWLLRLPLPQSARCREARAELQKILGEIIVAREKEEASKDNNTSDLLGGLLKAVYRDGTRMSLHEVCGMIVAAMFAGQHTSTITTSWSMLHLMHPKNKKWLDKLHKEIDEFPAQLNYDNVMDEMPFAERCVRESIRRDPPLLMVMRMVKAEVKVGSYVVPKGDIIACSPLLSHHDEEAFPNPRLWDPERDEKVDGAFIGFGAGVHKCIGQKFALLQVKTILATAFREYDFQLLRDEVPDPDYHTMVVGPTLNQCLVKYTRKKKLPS

Row | Structure (SMILES) | Ks [1] | Activity [2] | EC50 (Trypanosoma cruzi [3]) | inhibition at 0.01 µM (Trypanosoma cruzi [4])
1 | O=C(Nc1ccc(Sc2ccc([N+](=O)[O-])cc2)cc1)O[C@@H](Cn1ccnc1)c1ccc(Cl)cc1 | 0.715 µM | 52.5% | 2.5 nM | 62.5%
2 | O=C(Nc1ccc(N2CCN(c3ccc(Cl)c(Cl)c3)CC2)cc1)O[C@@H](Cn1ccnc1)c1ccc(Cl)cc1Cl | – | 0.8% | 1.2 nM | 83%
3 | O=C(O[C@@H](Cn1ccnc1)c1ccccc1)c1ccc(-c2ccccc2)cc1 | 0.087 µM | 79.5% | 15 nM | 29.5%
4 | O=C(O[C@H](Cn1ccnc1)c1ccccc1)c1ccc(-c2ccccc2)cc1 | 0.046 µM | 0.7% | 1.2 nM | 76.3%
5 | O=C(Nc1ccc(Sc2ccc([N+](=O)[O-])cc2)cc1)O[C@H](Cn1ccnc1)c1ccc(Cl)cc1 | 0.162 µM | 12.5% | 1.5 nM | 70%
6 | O=C(Nc1ccc(N2CCN(c3ccc(Cl)c(Cl)c3)CC2)cc1)O[C@H](Cn1ccnc1)c1ccc(Cl)cc1Cl | – | 3.8% | 1.3 nM | 73.5%
7 | CC(C)c1ccc(NC(=O)O[C@H](Cn2ccnc2)c2ccc(F)cc2)cc1 | 0.032 µM | 8.5% | 5.5 nM | 69.3%
8 | O=C(NCCCn1ccnc1)O[C@@H](Cn1ccnc1)c1ccc(F)cc1 | 0.087 µM | 89.2% | – | –
9 | CC(C)c1ccc(NC(=O)O[C@@H](Cn2ccnc2)c2ccc(F)cc2)cc1 | 0.083 µM | 86.5% | 20 nM | 32.1%
10 | CC(C)c1ccc(NC(=O)O[C@@H](Cn2ccnc2)c2ccc(Cl)cc2)cc1 | – | 90% | 22 nM | 30.5%
11 | CC(C)c1ccc(NC(=O)O[C@H](Cn2ccnc2)c2ccc(Cl)cc2)cc1 | – | 1.9% | 1 nM | 74.5%
12 | CC[C@@H]([C@H](C)O)n1ncn(-c2ccc(N3CCN(c4ccc(OC[C@@H]5CO[C@@](Cn6cncn6)(c6ccc(F)cc6F)C5)cc4)CC3)cc2)c1=O [POSACONAZOLE] | – | – | 5 nM | 64%
13 | O=C(NCCCn1ccnc1)O[C@H](Cn1ccnc1)c1ccc(F)cc1 | 0.6 µM | 93.9% | – | –
